According to ChEMBL document CHEMBL1158069, “Antiplasmodial metabolites isolated from the marine octocoral Muricea austera” (J Nat Prod, 2006):

Key:
Plasmodium falciparum = assay: Antiplasmodial activity against chloroquine-resistant Plasmodium falciparum W2 as parasite DNA microfluorimetric assay; assay type: functional, organism-based
Summary of the method: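 P. falciparum W2 (chloroquine-resistant) grown by the Trager–Jensen method at 2% hematocrit in RPMI 1640 with 10% human serum. Growth inhibition read microfluorimetrically by PicoGreen intercalation into parasite DNA. IC50 in µM.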

Trypanosoma cruzi = assay: Antitrypanosomal activity against Trypanosoma cruzi Tulahuen C4 infected in african green monkey Vero cells assessed as growth inhibition of […] by beta-galactosidase reporter gene assay; assay type: functional, organism-based
Summary of the method: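 Recombinant Tulahuen clone C4 expressing β-galactosidase reporter; […] grown inside Vero cells with test samples. β-Gal cleavage of chlorophenol red-β-D-galactoside (CPRG) read colorimetrically at 570 nm. IC50 taken as concentration giving 50% inhibition of parasite growth versus untreated control, on duplicate samples.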

Compound	IC50 (Plasmodium falciparum) [µM]	IC50 (Trypanosoma cruzi) [µM]
CC(=O)NCCc1ccc(O)cc1	> 50	–
CCCCCCCCCC(=O)NCCc1ccc(O)cc1	72	–
CCCCCCCCCCCC(=O)NCCc1ccc(O)cc1	47	–
O=C(NCCc1ccc(O)cc1)c1ccccc1	> 50	–
CCCCCCCCCCCC(=O)O[C@@H]1[C@@H](OC(=O)CCCCCCCCCCC)[C@@H](OC)OC[C@@H]1OC(=O)CCCCCCCCCCC	> 50	> 50
CO[C@H]1O[C@H](COC(=O)c2ccccc2)[C@H](OC(=O)c2ccccc2)[C@H](OC(=O)c2ccccc2)[C@H]1OC(=O)c1ccccc1	29	> 50
C=C[C@H]1CC[C@H]2[C@@H]3CC=C4C[C@@H](O[C@@H]5OC[C@@H](OC(C)=O)[C@@H](OC(C)=O)[C@@H]5OC(C)=O)CC[C@]4(C)[C@H]3CC[C@]12C	28	28
CCCCCCCCCCCC(=O)O[C@@H]1[C@@H](OC(=O)CCCCCCCCCCC)[C@H](OC)OC[C@@H]1OC(=O)CCCCCCCCCCC	> 50	> 50
CC/C=C\C/C=C\C/C=C\CCCC(=O)NCCc1ccc(O)cc1	38	–
O=C(CCCCC(=O)NCCc1ccc(O)cc1)NCCc1ccc(O)cc1	117	–
CCCCCCCCCC(C)CC(=O)NCCc1ccc(O)cc1 (stereo not given)	45	> 50
C=C[C@H]1CC[C@H]2[C@@H]3CC=C4C[C@@H](O[C@@H]5OC[C@@H](O)[C@@H](OC(C)=O)[C@@H]5O)CC[C@]4(C)[C@H]3CC[C@]12C	67	96
C=C[C@H]1CC[C@H]2[C@@H]3CC=C4C[C@@H](O[C@@H]5OC[C@@H](OC(C)=O)[C@@H](O)[C@@H]5O)CC[C@]4(C)[C@H]3CC[C@]12C	80	101
CCCCO[C@@H]1OC[C@H](OC(C)=O)[C@H](OC(C)=O)[C@H]1OC(C)=O	> 50	> 50
CC[C@H](O)CC(=O)NCCc1ccc(O)cc1	> 50	–
CCCCCCCCCCCC(=O)NCCc1cc(Br)c(O)c(Br)c1	17	–
CO[C@@H]1OC[C@H](OC(C)=O)[C@H](OC(C)=O)[C@H]1OC(C)=O	> 50	> 50

Compound	IC50 (Plasmodium falciparum) [µM]	IC50 (Trypanosoma cruzi) [µM]
CO[C@H]1O[C@H](C)[C@H](OC(=O)c2ccccc2)[C@H](OC(=O)c2ccccc2)[C@H]1OC(=O)c1ccccc1	43	> 50
CCCCCCC(O)CCCCCCCCCCC(=O)NCCc1ccc(O)cc1 (stereo not given)	62	–
CCCCCCCCCCCCNC(=O)CCc1ccc(O)cc1	24	–
CCCCCCCCC/C(C)=C\C(=O)NCCc1ccc(O)cc1	36	> 50
CC(=O)O/C1=C/Cc2c(C)coc2C/C(C)=C/CC1	> 50	–
O=C(NCCc1ccc(OC(=O)c2ccccc2)cc1)c1ccccc1	64	–
CO[C@@H]1OC[C@H](OC(=O)c2ccccc2)[C@H](OC(=O)c2ccccc2)[C@H]1OC(=O)c1ccccc1	21	> 50
CCCCCCCCCCCCCC(=O)NCCc1ccc(O)cc1	34	–
CO[C@@H]1O[C@H](COC(=O)c2ccccc2)[C@H](OC(=O)c2ccccc2)[C@H](OC(=O)c2ccccc2)[C@H]1OC(=O)c1ccccc1	> 50	> 50
O=CNCCc1ccc(O)cc1	> 50	–
C=C[C@]1(C)Cc2occ(C)c2C[C@H]1C(=C)OC(C)=O	42	173
CO[C@H]1OC[C@H](OC(=O)c2ccccc2)[C@H](OC(=O)c2ccccc2)[C@H]1OC(=O)c1ccccc1	35	> 50
CO[C@@H]1O[C@H](C)[C@H](OC(=O)c2ccccc2)[C@H](OC(=O)c2ccccc2)[C@H]1OC(=O)c1ccccc1	36	> 50
O[C@@H]1[C@@H](O)[C@@H](O)CO[C@H]1O [L-ARABINOSE]	> 50	> 50
CC1CS(=O)(=O)CCN1/N=C/c1ccc([N+](=O)[O-])o1 (stereo not given) [NIFURTIMOX]	–	11
NCCc1ccc(O)cc1 [TYRAMINE]	160	–
